Measured values from different studies.
Protocols differ between the studies behind these lines.
CHRM1: Muscarinic acetylcholine receptor M1 (CHRM1, Homo sapiens, UniProt P11229)
TLR7: Toll-like receptor 7 (TLR7, Homo sapiens, UniProt Q9NYK1)
Grm8: Metabotropic glutamate receptor 8 (Grm8, Rattus norvegicus, UniProt P70579)
Melanocortin receptor 3: Melanocortin receptor 3 (Mus musculus, UniProt P33033)

With `C[C@]12CCC3=C4CCC(=O)C=C4CC[C@H]3[C@@H]1CC[C@@]2(O)CC#N` the EC50 was 0.0036 µM (Progesterone receptor (PGR, Homo sapiens, UniProt P06401); reporter gene, agonist).
`CCn1c(-c2nc3cc(C(=O)N4CCC[C@@H](N)C4)cc(OC)c3n2C)cc2cccnc21` has an EC50 of 7.94 µM (CHRM1; calcium signal, agonist).
With `CCCCOc1nc(N)c2[nH]c(=O)n(C3CNC3)c2n1` the EC50 was 286 µM (TLR7; reporter gene, agonist).
The EC50 of `N[C@@H](CCC(=O)O)C(=O)O` is reported as 6.3 µM (Grm8; ion flux, agonist).
`CCNC(=O)C1OC(n2cnc3c(N)nc(NN=CC4CCC=CO4)nc32)C(O)C1O` (centres unmarked) has an EC50 of 31 µM (Adenosine receptor A2b (ADORA2B, Homo sapiens, UniProt P29275); GTPγS binding, agonist; cell membranes).
The EC50 of `CC(=O)c1cc([N+](=O)[O-])c(Sc2cccc(Cl)c2Cl)s1` is reported as greater than 50 µM (Collagenase 3 (MMP13, Homo sapiens, UniProt P45452); enzyme activity, inhibitor).
The EC50 of `CSCC[C@H](NC(=O)[C@@H](NC(=O)[C@@H](N)Cc1ccc(O)cc1)C(C)C)C(=O)NCC(=O)N[C@@H](Cc1c[nH]cn1)C(=O)N[C@@H](Cc1ccccc1)C(=O)N[C@@H](CCCNC(=N)N)C(=O)N[C@@H](Cc1c[nH]c2ccccc12)C(=O)O` is reported as 2.8 µM (Melanocortin receptor 3; reporter gene, agonist).
`COC(=O)c1ccc(-n2c(C)cc(C(=O)CSc3ccc(NC(C)=O)cc3)c2C)cc1` gave an EC50 of 0.851 µM (Grm8; calcium signal, positive allosteric modulator).
`CCCC[C@H](NC(=O)[C@@H](NC(=O)[C@@H](N)Cc1ccc(O)cc1)C(C)C)C(=O)NCC(=O)N[C@@H](Cc1c[nH]cn1)C(=O)N[C@@H](Cc1ccccc1)C(=O)N[C@@H](CCCNC(=N)N)C(=O)N[C@H](Cc1c[nH]c2ccccc12)C(=O)N[C@@H](CC(=O)O)C(=O)N[C@@H](CCCNC(=N)N)C(=O)N[C@@H](Cc1ccccc1)C(=O)NCC(=O)O` has an EC50 of 0.04 µM (Melanocortin receptor 3; reporter gene, agonist).
With `CCn1c(-c2nc3ccc(C(=O)N4CCCC(N)C4)cc3n2C)cc2ccccc21` (centres unmarked) the EC50 was 15.8 µM (CHRM1; calcium signal, agonist).
With `CCCC[C@H](NC(=O)[C@@H](NC(=O)[C@@H](N)Cc1ccc(O)cc1)C(C)C)C(=O)NCC(=O)N[C@@H](Cc1c[nH]cn1)C(=O)N[C@@H](Cc1ccccc1)C(=O)N[C@@H](CCCN=C(N)N)C(=O)N[C@@H](Cc1c[nH]c2ccccc12)C(=O)N[C@@H](CC(=O)O)C(=O)N[C@@H](CCCN=C(N)N)C(=O)N[C@@H](Cc1ccccc1)C(=O)NCC(=O)O` the EC50 was 0.068 µM (Melanocortin receptor 3; reporter gene, agonist).
With `CCCCOc1nc(N)c2[nH]c(=O)n(CCN3CCNCC3)c2n1` the EC50 was 10 µM (TLR7; reporter gene, agonist).
With `CSCC[C@H](N)C(=O)NCC(=O)N[C@@H](Cc1c[nH]cn1)C(=O)N[C@@H](Cc1ccccc1)C(=O)N[C@@H](CCCNC(=N)N)C(=O)N[C@@H](Cc1c[nH]c2ccccc12)C(=O)O` the EC50 was 22.4 µM (Melanocortin receptor 3; reporter gene, agonist).
`CC[C@@H]1SC2(CCN(C)CC2)NC1=O` gave an EC50 of greater than 50 µM (Muscarinic acetylcholine receptor M4 (Rattus norvegicus, UniProt P08485); calcium signal, agonist).
